Our source for the yeast fitness values is the RNAGym collection of RNA variant scans (doi:10.1126/science.aae0568).

This sample holds only a part of the variants without activity.

The labels stand for the following.
B1: tRNA (parent)
chain: GUUCCGUUGGCGUAAUGGUAACGCGUCUCCCUCCUAAGGAGAAGACUGCGGGUUCGAGUCCCGUACGGAACG

Variants of B1 are the subject of the data set. The experiment in a line: yeast fitness relative to wild type (ratio to wild type); higher = fitter; tRNA-Arg(CCU), competitive growth, 37 C, YPD. Put shortly: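 Changes in genotype frequencies gave Darwinian fitness relative to wild type. Frequencies were read by 100-nucleotide paired-end sequencing of gene amplicons before and after pooled Saccharomyces cerevisiae strains, carrying tRNA-Arg(CCU) gene variants at the native locus, were competed in YPD at 37°C for 24 hours in six replicates. A genotype was kept only with ≥ 100 starting reads, and estimates < 0.5 were set to 0.5.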
Take GUUCUGUUGGCGUCAUGGUAACGCGUCUCCCUCCUAAGGAGAAGACUGCGGCUUCGAGUCCCGUUCGGAACG [C5U A14C G52C A65U]: the yeast fitness is at most 0.5.
Next, GUUUCGUUGGCGUAAUGGUAACGCGUCUCCCUCAUAAGGAGAAGACUGCGGGUUCAAGUGCCGUACGGAACG [C4U C34A G56A C60G]: at most 0.5; GUUCGGUUGGCGUAAUGGUAACGCGUCUUCCUCCUAAGAAGAAGACUGCGGGUUCGAGUCCCGUACGGAACG [C5G C29U G39A]: 0.671; GUUCCGUUGGCGUAAUGGUAACGCGUCUCCCUCCCAAGGAAACGACUGCGGGUUCGGGUCCCGUACGGAACG [U35C G41A A43C A57G]: 0.501.
Next, GUUCCGUUGGCGUAAUGGUAACGCGUCUCCCUCCUAAGGAGAACACUGCGGGUUCGGGUCCCGUACGGAACG [G44C A57G]: 0.895.
As for GUUCCGUUGGCGUAAUGGUAACGCGUCUCCCUCCUAAGCAGAAGACUGCGGGUUCGAGUACCGUACGGAACG [G39C C60A], the yeast fitness worked out at 0.587.
Next, GUUCCGUUGGCGUAAUGGUAACGCGUCUCCCUCCUAAGGAGAAGACUGGGGGUUCGAGUCCCAUAUGGAACG [C49G G63A C66U]: 0.524; GUUCCGUUGGCGUAAUGGUAACGCGUCUCCGUCCUAAGGAGAUGACUGCGGGUUCGAGUCCCGUACGGAACG [C31G A43U]: 0.984.
With GUUCCGUCGGCGUAUUGGUAAGGCGUCUCCUUCCUAAGGAGAAGACUGCGGGUUCGCGUCCCGAACGAAACG [U8C A15U C22G C31U A57C U64A G68A], the yeast fitness was at most 0.5.
Next, GUUCCGUUAGCGUAAUGGUAACGCGUCUCCCUCUUAAGGAGAACCCUGCGGGUUCGAGUCCCGUAAGGAACG [G9A C34U G44C A45C C66A]: 0.578; GUUCCGUUGGCGUACUGGUAACGCGGCCCCCCCCUAGGGAAAAGACUGGGGGUUCGAGUCCCGUACGGAACG [A15C U26G U28C U32C A37G G41A C49G]: at most 0.5.
Regarding GUUCCGUCGGCGUAAUGGUAACGCAUCUGCAUCCUAAGGAGAAGACUGCGGGUUCGAGUCCUGUACGGAACG [U8C G25A C29G C31A C62U], the yeast fitness is at most 0.5.
On to GUCCCGUUGGCGUAAUGGUAACGCGUCUCCCUCCUAAGGAGUAGUCUGCGGGUUCGAGUCCCGCACGGAACG [U3C A42U A45U U64C], for which the yeast fitness amounted to 0.885.
Next, GUUCGGUUGGCGUAAUGGUAACGCGUCUCCCUCCUAAGGAGAAGACUGCGGGUUCGAGUCGCGUUCGGAACG [C5G C61G A65U]: at most 0.5; GUCCCGUUGGCGUUAUGGUAACGCGUCUCCCUCCUAUGGAGAAGACUGCGGGUUCGAGUACCGUACGGAACG [U3C A14U A37U C60A]: 0.586.
Next, GUUCCGUUGGCGUAAUGGUGACGCGUCUCCCUCCUAAGGAGAAGAGUGCGGGUUCGAGUCCCGUACGGAACG [A20G C46G]: 0.942.
Next, GAUCCGUUGGCGUAAUGGUAACGCGUCUCCCUCCUAAGGUGAAGACUGCGGGUUCGAGUCCCGUCCGGAACG [U2A A40U A65C]: at most 0.5.
Turning to GUUCCGUUGGCGUAAUGGCAACGCGUCUCCCUCCUAACGAGAAGACUGCGGGUUCGACUCCCGAACGGAACG [U19C G38C G58C U64A], the yeast fitness is at most 0.5.
Next, GUUCCGUUGGAGUAACGCUAACGCGUCUCCCUCCUAAGGAGAAGCCUGCGGGUUCGCGUCCCGUACGCGACG [C11A U16C G18C A45C A57C G68C A69G]: at most 0.5; GUUCCGUUAGCGUAAUGGUAAUGCGUCUCCCUCCUAAGGAGAAGACUACGGGUUCGAGUGCCGUCCGGAACG [G9A C22U G48A C60G A65C]: at most 0.5; GUUCCGUUAGCGUAAUGCUAACGCGUCUCCCUCCUAAGCAGAAGACUGCGGGUUCGAGUCCCGUACGGUACG [G9A G18C G39C A69U]: at most 0.5.
Next, GUUCCGUUGGCGUAAUGGUAACGCAUCUCCCUCCUAAGGAGAAGCCUGCGGGCUUCAGUCCCGUACGGAACG [G25A A45C U53C C55U G56C]: at most 0.5; GUUCCGUUGGCGGAAUGGUAACGCGUCUCCCUCCAAGGGAGAUGCCUGCGGGUUCGAGUCCCGUCCGGAACG [U13G U35A A37G A43U A45C A65C]: at most 0.5; GUUCCGUUGCCGAAAUGGUAACGCGUCUCCAUCCUAAGGAGAAGACUGCGGGUUUGAGUCCCGUACGGAACG [G10C U13A C31A C55U]: at most 0.5.
Next, GUUCCGUUGGCGUAAUGGUAAAGCGUCUCCCUCCUAAGGGGAAGACUGCGGGUUCGAGUCCCGUACGGAACG [C22A A40G]: 0.671; GGUCCGUUGGCGUACUGGUAACGCGUCUCCCUCCUAAGGAGAGGACUGCGGGUUCGAGUCCCGUACGGAACG [U2G A15C A43G]: at most 0.5; GUUCCGUUGGCGUAAUGGUAACGCGUCUCCCUCCUAAGGAGCAGACUACGGGUUCGAGUCCUGUACGGAACG [A42C G48A C62U]: 1.03.
On to GUUCCGUUGGCGUAAUGGUAACGCGUGUACCUCCUAAGGAGAAGACUGCGGCUUCGAGUCCCGUACGGAACG [C27G C29A G52C], for which the yeast fitness was at most 0.5.
Next, GUUCCGUUGGCGUAAUGGUUACGCGUCUCCCUCAUAAGGAGAAGACUGCGGGUUCGAGACCCGUACGGAACG [A20U C34A U59A]: 0.538; GUUCCGUUGGCGUGAUGGUAACGCGUCUCCCUCCUAAGGAGAAGACUGCGGGUUCGAGUCCUGUACGCAACG [A14G C62U G68C]: at most 0.5.
On to GUUCCGUUGGCGUAAUGGUAUCGCGUCUCCCGCCUAAGGAGAAGACUGCGGGUUAGAGCCCCGUACGGAACG [A21U U32G C55A U59C], for which the yeast fitness was at most 0.5.
Next, GUUCCGUUGGCGUAAUGGUAACGCGUCUCCCUCCUAAGGAGAAGACUGCGAAUUCGAGUCCCGUACGGAACG [G51A G52A]: 0.571.
Next, GUUCCGUUGGCGUAAUGGUAUCGCGUCUCCCUCCUAUGGAGAAGACUGCGGGUUCGAGUCCCGUCUGGAACG [A21U A37U A65C C66U]: at most 0.5; GUUCCGUAGGUGUAAUGGUAACGCGUCUCCCUCCUAAGGAGAAGACUGCGGGUUCGAGUCCCGUACGGACCG [U8A C11U A70C]: 0.622; GUUCCGUUGGCGUAAUGGUAACGCGUCUCCCUGCUAACGAGAAGAGUGCGGGCUCGAGUCCCGUACGGCACG [C33G G38C C46G U53C A69C]: at most 0.5.
Next, GUUCCGUUGGCGUAAUGGUAACGCGUCUCCCCCCUAAGGAGAGGACUGCGGGUUCGAGUCCCGUACGGAACG [U32C A43G]: 0.998.
As to GUUCCGGUGGCGUAAUGGUAACGCGUCUCCCUCCUAAGGAGAAGACUGUGGGUUCGUGUCCCGUACGGAACG [U7G C49U A57U], the yeast fitness is at most 0.5.
Next, GUUCCGUUGGCGUAAUGGUAACGCGUCUCACUCCUAAGGAGAAGACUGCGGGUUCGACUCCCAUACGGAACG [C30A G58C G63A]: at most 0.5.
